Data reported in ChEMBL document CHEMBL1629690, “Development of hexadecyloxypropyl tenofovir (CMX157) for treatment of infection caused by wild-type and nucleoside/nucleotide-resistant HIV” (Antimicrob Agents Chemother, 2010).

System: Human immunodeficiency virus 1
Assay: Antiviral activity against HIV1 isolate 194 harboring reverse transcriptase M41L/T215Y/M184V mutant gene by phenosense assay
Format: functional, organism-based
Conditions: Human immunodeficiency virus 1, isolate 194
In short: (§1)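 Recombinant-virus PhenoSense HIV assay run on a panel of 30 NRTI-resistant HIV-1 mutants and two wild-type viruses. Each virus is tested across increasing drug concentrations to give an inhibition curve and EC50. Fold change is the test recombinant EC50 divided by the EC50 of the drug-sensitive wild-type reference virus.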

Which EC50 does the source give for Nc1ccn([C@@H]2CS[C@H](CO)O2)c(=O)n1 [LAMIVUDINE] here?
Its EC50 is greater than 300 µM.

System: Human immunodeficiency virus 1
Assay: Antiviral activity against HIV1 isolate 070 harboring reverse transcriptase 65R/S68G mutant gene by phenosense assay
Format: functional, organism-based
Conditions: Human immunodeficiency virus 1, isolate 070
In short: as §1

Which EC50 does the source give for Nc1ccn([C@@H]2CS[C@H](CO)O2)c(=O)n1 [LAMIVUDINE] here?
The EC50 was 71 µM.

System: Human immunodeficiency virus 1
Assay: Antiviral activity against HIV1 isolate 206 harboring reverse transcriptase D67N/K70R mutant gene by phenosense assay
Format: functional, organism-based
Conditions: Human immunodeficiency virus 1, isolate 206
In short: (§2)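 PhenoSense HIV recombinant virus assay: patient-derived HIV-1 with major NRTI resistance mutations tested against increasing drug concentrations to give inhibition curves. EC50 is the concentration giving 50% inhibition. Fold change is the test recombinant EC50 divided by the EC50 of a drug-sensitive wild-type reference virus. Panel of 30 NRTI-resistant isolates plus two wild-type viruses.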

With Nc1ccn([C@@H]2CS[C@H](CO)O2)c(=O)n1 [LAMIVUDINE] as the compound, how does the EC50 read?
Its EC50 is 8.1 µM.

System: Human immunodeficiency virus 1
Assay: Antiviral activity against HIV1 isolate 174 harboring reverse transcriptase M184V mutant gene obtained as site-directed mutant of NL4-3 by phenosense assay relative to wild type
Format: functional
Conditions: not given
In short: as §1

How did the “fold change (FC)” value turn out when Nc1ccn([C@@H]2CS[C@H](CO)O2)c(=O)n1 [LAMIVUDINE] was run?
Its value is greater than 80.

System: Human immunodeficiency virus 1
Assay: Antiviral activity against HIV1 isolate 153 harboring reverse transcriptase L74V mutant gene by phenosense assay relative to wild type
Format: functional
Conditions: not given
In short: as §1

How did the “fold change (FC)” value turn out when Nc1ccn([C@@H]2CS[C@H](CO)O2)c(=O)n1 [LAMIVUDINE] was run?
Its value is 1.9.

System: Human immunodeficiency virus 1
Assay: Antiviral activity against HIV1 isolate 215 harboring reverse transcriptase D67N/K70E mutant gene by phenosense assay relative to wild type
Format: functional
Conditions: not given
In short: as §2

With Nc1ccn([C@@H]2CS[C@H](CO)O2)c(=O)n1 [LAMIVUDINE] as the compound, how does the “fold change (FC)” value read?
Its value is 2.9.

System: Human immunodeficiency virus 1
Assay: Antiviral activity against HIV1 isolate 067 harboring reverse transcriptase A62V/D67G/T69SVG/V75I/T215I mutant gene by phenosense assay relative to wild type
Format: functional
Conditions: not given
In short: as §1

Which “fold change (FC)” value does the source give for Nc1ccn([C@@H]2CS[C@H](CO)O2)c(=O)n1 [LAMIVUDINE] here?
Its value is 12.

System: Human immunodeficiency virus 1
Assay: Antiviral activity against HIV1 isolate 192 harboring reverse transcriptase M41L/T215Y mutant gene by phenosense assay
Format: functional, organism-based
Conditions: Human immunodeficiency virus 1, isolate 192
In short: as §1

How did the EC50 turn out when Nc1ccn([C@@H]2CS[C@H](CO)O2)c(=O)n1 [LAMIVUDINE] was run?
Its EC50 is 7.6 µM.

System: Human immunodeficiency virus 1
Assay: Antiviral activity against HIV1 isolate 200 harboring reverse transcriptase M41L/L210W/T215Y mutant gene by phenosense assay relative to wild type
Format: functional
Conditions: not given
In short: as §1

For Nc1ccn([C@@H]2CS[C@H](CO)O2)c(=O)n1 [LAMIVUDINE], which “fold change (FC)” value is on record?
The value was 2.7.

System: Human immunodeficiency virus 1
Assay: Antiviral activity against HIV1 isolate 160 harboring reverse transcriptase S68G/V75(I/T)/F77L/Y115F/F116Y /Q151M mutant gene by phenosense assay relative to wild type
Format: functional
Conditions: not given
In short: as §1

With Nc1ccn([C@@H]2CS[C@H](CO)O2)c(=O)n1 [LAMIVUDINE] as the compound, how does the “fold change (FC)” value read?
Its value is 24.

System: Human immunodeficiency virus 1
Assay: Antiviral activity against HIV1 isolate 061 harboring reverse transcriptase M41L/D67N/K70R/M184V/L210W/T215Y/K219E mutant gene by phenosense assay
Format: functional, organism-based
Conditions: Human immunodeficiency virus 1, isolate 061
In short: as §1

Nc1ccn([C@@H]2CS[C@H](CO)O2)c(=O)n1 [LAMIVUDINE] was tested. Which EC50 did it give?
Its EC50 is greater than 300 µM.

System: Human immunodeficiency virus 1
Assay: Antiviral activity against HIV1 isolate 160 harboring reverse transcriptase S68G/V75(I/T)/F77L/Y115F/F116Y /Q151M mutant gene by phenosense assay
Format: functional, organism-based
Conditions: Human immunodeficiency virus 1, isolate 160
In short: as §1

How did the EC50 turn out when Nc1ccn([C@@H]2CS[C@H](CO)O2)c(=O)n1 [LAMIVUDINE] was run?
The EC50 was 90 µM.

System: Human immunodeficiency virus 1
Assay: Antiviral activity against HIV1 isolate 166 harboring reverse transcriptase L74V mutant gene obtained as site-directed mutant of NL4-3 by phenosense assay
Format: functional, organism-based
Conditions: Human immunodeficiency virus 1, isolate 166
In short: as §1

For Nc1ccn([C@@H]2CS[C@H](CO)O2)c(=O)n1 [LAMIVUDINE], which EC50 is on record?
Its EC50 is 6.1 µM.

System: Human immunodeficiency virus 1
Assay: Antiviral activity against HIV1 isolate 157 harboring reverse transcriptase L74V/M184V mutant gene by phenosense assay relative to wild type
Format: functional
Conditions: not given
In short: as §1

How did the “fold change (FC)” value turn out when Nc1ccn([C@@H]2CS[C@H](CO)O2)c(=O)n1 [LAMIVUDINE] was run?
Its value is greater than 80.

System: Human immunodeficiency virus 1
Assay: Antiviral activity against HIV1 isolate 060 harboring reverse transcriptase M41L/D67N/K70R/L210W/T215Y/K219E mutant gene by phenosense assay relative to wild type
Format: functional
Conditions: not given
In short: as §1

Which “fold change (FC)” value does the source give for Nc1ccn([C@@H]2CS[C@H](CO)O2)c(=O)n1 [LAMIVUDINE] here?
Its value is 5.1.

System: Human immunodeficiency virus 1
Assay: Antiviral activity against HIV1 isolate 220 harboring reverse transcriptase K70E/M184V mutant gene by phenosense assay
Format: functional, organism-based
Conditions: Human immunodeficiency virus 1, isolate 220
In short: as §2

For Nc1ccn([C@@H]2CS[C@H](CO)O2)c(=O)n1 [LAMIVUDINE], which EC50 is on record?
Its EC50 is greater than 300 µM.

System: Human immunodeficiency virus 1
Assay: Antiviral activity against HIV1 isolate 188 harboring reverse transcriptase T215Y/M184V mutant gene by phenosense assay relative to wild type
Format: functional
Conditions: not given
In short: as §1

Which “fold change (FC)” value does the source give for Nc1ccn([C@@H]2CS[C@H](CO)O2)c(=O)n1 [LAMIVUDINE] here?
The value was greater than 80.

System: Human immunodeficiency virus 1
Assay: Antiviral activity against HIV1 isolate 174 harboring reverse transcriptase M184V mutant gene obtained as site-directed mutant of NL4-3 by phenosense assay
Format: functional, organism-based
Conditions: Human immunodeficiency virus 1, isolate 174
In short: as §1

For Nc1ccn([C@@H]2CS[C@H](CO)O2)c(=O)n1 [LAMIVUDINE], which EC50 is on record?
The EC50 was greater than 300 µM.

System: Human immunodeficiency virus 1
Assay: Antiviral activity against HIV1 isolate 185 harboring reverse transcriptase T215Y mutant gene by phenosense assay
Format: functional, organism-based
Conditions: Human immunodeficiency virus 1, isolate 185
In short: as §1

With Nc1ccn([C@@H]2CS[C@H](CO)O2)c(=O)n1 [LAMIVUDINE] as the compound, how does the EC50 read?
Its EC50 is 6.1 µM.

System: Human immunodeficiency virus 1
Assay: Antiviral activity against HIV1 isolate 066 harboring reverse transcriptase 184V mutant gene by phenosense assay
Format: functional, organism-based
Conditions: Human immunodeficiency virus 1, isolate 066
In short: as §1

How did the EC50 turn out when Nc1ccn([C@@H]2CS[C@H](CO)O2)c(=O)n1 [LAMIVUDINE] was run?
The EC50 was greater than 300 µM.

System: Human immunodeficiency virus 1
Assay: Antiviral activity against HIV1 isolate 058 harboring reverse transcriptase M41L/D67N/K70R/L210W/T215F/K219Q mutant gene by phenosense assay relative to wild type
Format: functional
Conditions: not given
In short: as §1

How did the “fold change (FC)” value turn out when Nc1ccn([C@@H]2CS[C@H](CO)O2)c(=O)n1 [LAMIVUDINE] was run?
The value was 3.7.

System: Human immunodeficiency virus 1
Assay: Antiviral activity against HIV1 isolate 204 harboring reverse transcriptase M41L/L210W/T215Y/M184V mutant gene by phenosense assay
Format: functional, organism-based
Conditions: Human immunodeficiency virus 1, isolate 204
In short: as §2

Which EC50 does the source give for Nc1ccn([C@@H]2CS[C@H](CO)O2)c(=O)n1 [LAMIVUDINE] here?
The EC50 was greater than 300 µM.

System: Human immunodeficiency virus 1
Assay: Antiviral activity against HIV1 isolate 058 harboring reverse transcriptase M41L/D67N/K70R/L210W/T215F/K219Q mutant gene by phenosense assay
Format: functional, organism-based
Conditions: Human immunodeficiency virus 1, isolate 058
In short: as §1

How did the EC50 turn out when Nc1ccn([C@@H]2CS[C@H](CO)O2)c(=O)n1 [LAMIVUDINE] was run?
The EC50 was 14 µM.

System: Human immunodeficiency virus 1
Assay: Antiviral activity against HIV1 isolate 061 harboring reverse transcriptase M41L/D67N/K70R/M184V/L210W/T215Y/K219E mutant gene by phenosense assay relative to wild type
Format: functional
Conditions: not given
In short: as §1

With Nc1ccn([C@@H]2CS[C@H](CO)O2)c(=O)n1 [LAMIVUDINE] as the compound, how does the “fold change (FC)” value read?
The value was greater than 71.

System: Human immunodeficiency virus 1
Assay: Antiviral activity against HIV1 isolate 185 harboring reverse transcriptase T215Y mutant gene by phenosense assay relative to wild type
Format: functional
Conditions: not given
In short: as §1

Nc1ccn([C@@H]2CS[C@H](CO)O2)c(=O)n1 [LAMIVUDINE] was tested. Which “fold change (FC)” value did it give?
The value was 1.6.

System: Human immunodeficiency virus 1
Assay: Antiviral activity against HIV1 isolate 166 harboring reverse transcriptase L74V mutant gene obtained as site-directed mutant of NL4-3 by phenosense assay relative to wild type
Format: functional
Conditions: not given
In short: as §1

For Nc1ccn([C@@H]2CS[C@H](CO)O2)c(=O)n1 [LAMIVUDINE], which “fold change (FC)” value is on record?
Its value is 1.6.

System: Human immunodeficiency virus 1
Assay: Antiviral activity against HIV1 isolate 056 expressing wild type reverse transcriptase gene by phenosense assay
Format: functional, organism-based
Conditions: Human immunodeficiency virus 1, isolate 056
In short: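 In the PhenoSense recombinant virus assay, virus was tested against increasing drug concentrations. EC50 came from the inhibition curve and was compared with a drug-sensitive reference virus.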

For Nc1ccn([C@@H]2CS[C@H](CO)O2)c(=O)n1 [LAMIVUDINE], which EC50 is on record?
Its EC50 is 3.2 µM.
